Results collected from several papers.
Compare with care: the assays were run in different laboratories.
CSF1R: Macrophage colony-stimulating factor 1 receptor (CSF1R, Homo sapiens, UniProt P07333)

CC(C)(C)c1cc(C=C(C#N)C#N)cc(Br)c1O
remaining activity (CSF1R; enzyme activity, inhibitor; 0.5 µM): 96.8%

Cn1cc(-c2cc(F)cc(N3CCn4c(cc5c4CCCC5)C3=O)c2CO)cc(Nc2ccc(N3CCN(C4COC4)CC3)cn2)c1=O
inhibition (CSF1R; enzyme activity, inhibitor; 0.1 µM): 13%

N#CC1(c2ccccn2)CCN(Cc2cc(C(=O)O)c(=O)n3ccccc23)CC1
remaining binding (CSF1R; cell-free assay, competition with immobilised ligand; 1 µM): 95%

C#Cc1n[nH]c2c(-c3cn([C@@H](C)c4ccccc4)c(=O)[nH]c3=O)cc(F)cc12
inhibition (CSF1R; enzyme activity, inhibitor; 0.1 µM): 4.9%

Cn1cc(-c2cccc(N3CCc4c(sc5c4CC(C)(C)C5)C3=O)c2CO)cc(Nc2ccncn2)c1=O
inhibition (CSF1R; enzyme activity, inhibitor; 1 µM): 6%

Nc1ncc(-c2nc(N3CCOCC3)nc(N3CCOCC3)n2)c(C(F)F)n1
remaining binding (CSF1R; cell-free assay, competition with immobilised ligand; 10 µM): 14%

C#Cc1n[nH]c2c(-c3cn(C(C)c4ccccn4)c(=O)[nH]c3=O)cc(F)cc12 (centres unmarked)
inhibition (CSF1R; enzyme activity, inhibitor; 1 µM): 5.8%

O=c1[nH]c2ccccc2n1C1CCN(Cc2ccc(-c3[nH]c4cc5ncnc5cc4nc3-c3ccccc3)cc2)CC1
remaining signal (CSF1R; cell-free assay; 0.5 µM): 97%

COc1ncccc1-c1cnn2ccc(N3CCN(C(=O)OC(C)C)CC3)nc12
remaining binding (CSF1R; binding, competition with immobilised ligand; 1 µM): 100%

Cn1cncc1[C@](O)(COc1ccc(C#N)cc1-c1ccc(OC(F)(F)F)cc1)c1ccc(C#N)cc1
remaining binding (Macrophage colony-stimulating factor 1 receptor, autoinhibited (CSF1R, Homo sapiens, UniProt P07333); cell-free assay, competition with immobilised ligand; 1 µM): 93%

COCc1c(-c2cc3cc(C)cc(OC)c3s2)c2c(N)ncnn2c1CN1CCNC(=O)C1
inhibition (CSF1R; cell-free assay, competition with immobilised ligand; 1 µM): 100%
